# Measurements pooled from the literature.
# Protocols differ between the studies behind these lines.
# SLC6A3: Sodium-dependent dopamine transporter (SLC6A3, Homo sapiens, UniProt Q01959)
# HDAC5: Histone deacetylase 5 (HDAC5, Homo sapiens, UniProt Q9UQL6)
# DRD3: D(3) dopamine receptor (DRD3, Homo sapiens, UniProt P35462)
Structure (SMILES),target,test,setting,IC50
CN1CCN(c2nc(-c3cc4cc(Br)ccc4oc3=O)cs2)CC1,"Carbonic anhydrase 12 (CA12, Homo sapiens, UniProt O43570)","enzyme activity, inhibitor, absorbance",,2.82 µM
CNc1nc(C#Cc2ccc(Cl)s2)nc2c1ncn2[C@H]1[C@H](O)[C@H](O)[C@]2(CC#N)C[C@H]12,SLC6A3,"transporter uptake, inhibitor, radiometric",,0.36 µM
CCCN(CCC)S(=O)(=O)c1ccc(C(=O)O)cc1,"Taste receptor type 2 member 16 (TAS2R16, Homo sapiens, UniProt Q9NYV7)","inositol phosphate, antagonist, TR-FRET",,770 µM
O=C(NO)c1ccc(Cn2cnc3c(Nc4ccc(Cl)cc4)ncnc32)cc1,HDAC5,"enzyme activity, inhibitor",,0.473 µM
NC(=O)c1nnn(Cc2cc(Cl)c(C(=O)c3ccc(Cl)cc3)c(Cl)c2)c1N,SLC6A3,"transporter uptake, inhibitor",,0.069 µM
O=C(Nc1ccc2[nH]c(=O)oc2c1)C(=O)N1CCC(Cc2ccc(F)cc2)CC1,"Glutamate NMDA receptor; GRIN1/GRIN2B (GRIN1/GRIN2B, Homo sapiens, UniProt Q05586+Q13224)","ion current, two-electrode voltage clamp",oocytes,0.029 µM
CSc1ccc(NS(=O)(=O)c2c(C)[nH]c(C)c2C(=O)N2CCC(F)(F)C2)cc1Cl,DRD3,"G protein activation, antagonist, BRET",,6 µM
CN(C)C(=O)c1cc2cnc(Nc3ccc(-c4ccc5c(=O)cc(N6CCOCC6)oc5c4)cc3)nc2n1C1CCCC1,"DNA-dependent protein kinase catalytic subunit (PRKDC, Homo sapiens, UniProt P78527)","enzyme activity, inhibitor",,0.192 µM
COc1ccc(N(Cc2nc(-c3ccc(F)cc3)cs2)C(=O)CCCCCC(=O)NO)cc1,HDAC5,"enzyme activity, inhibitor",,> 10 µM
N#CC[C@@]12C[C@@H]1[C@@H](n1cnc3c(NCCCCCCc4ccccc4)nc(I)nc31)[C@H](O)[C@@H]2O,SLC6A3,"transporter uptake, inhibitor, radiometric",,1.7 µM
CCc1ccc(NS(=O)(=O)c2c(C)[nH]c(C)c2C(=O)N2CCC(F)(F)C2)cc1Cl,DRD3,"β-arrestin recruitment, antagonist",,5.2 µM
COc1ccc(N(Cc2csc(-c3ccc(Br)cc3)n2)C(=O)CCCCCC(=O)NO)cc1,HDAC5,"enzyme activity, inhibitor",,> 10 µM
Cc1[nH]c(C)c(C(=O)N2CCC(F)(F)C2)c1C(=O)Nc1ccc(C(F)(F)F)c(Cl)c1,DRD3,"β-arrestin recruitment, antagonist",,41 µM
N=C(N)c1ccc(OCCCCCOc2ccc(C(=N)N)cc2)cc1,"Coagulation factor XI (F11, Homo sapiens, UniProt P03951)","enzyme activity, inhibitor, absorbance",,> 100 µM
Cc1[nH]c(C)c(S(=O)(=O)Nc2cc(Cl)cc(Cl)c2Cl)c1C(=O)N1CCC(F)(F)C1,DRD3,"β-arrestin recruitment, antagonist",,12 µM
COc1c(Cl)cccc1Nc1c(-c2ccncc2OC[C@@H]2COCCO2)[nH]c2c1C(=O)NCC2,"Discoidin domain-containing receptor 2 (DDR2, Homo sapiens, UniProt Q16832)","cell-free assay, TR-FRET",,0.0533 µM
